# Active and inactive are the calls of the source. The calls are words filed in the database; no cut-off is given here.
# Key:
# Alpha-amylase 1A [1] = target: T1, Alpha-amylase 1A (Homo sapiens, UniProt P0DUB6); test: Inhibition of human salivary alpha-amylase using GalG2CNP as substrate by UV-Vis spectrophotometric analysis; conditions: read-out: IC50
# T1 sequence (P0DUB6 whole entry): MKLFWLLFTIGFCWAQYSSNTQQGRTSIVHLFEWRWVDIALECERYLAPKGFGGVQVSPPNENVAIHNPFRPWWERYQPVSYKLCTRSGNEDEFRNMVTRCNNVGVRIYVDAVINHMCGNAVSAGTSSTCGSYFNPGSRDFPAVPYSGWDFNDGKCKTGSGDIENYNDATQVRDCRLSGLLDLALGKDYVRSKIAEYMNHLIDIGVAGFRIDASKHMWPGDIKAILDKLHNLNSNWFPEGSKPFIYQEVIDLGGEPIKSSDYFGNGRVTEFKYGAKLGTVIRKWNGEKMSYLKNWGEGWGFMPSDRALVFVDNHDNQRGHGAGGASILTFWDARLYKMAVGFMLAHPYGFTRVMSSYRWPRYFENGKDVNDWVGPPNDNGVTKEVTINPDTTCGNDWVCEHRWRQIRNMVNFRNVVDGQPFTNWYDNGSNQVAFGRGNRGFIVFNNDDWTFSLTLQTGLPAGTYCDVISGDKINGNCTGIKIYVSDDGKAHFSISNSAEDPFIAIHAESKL
# [2] = Inhibition of Escherichia coli MurC ligase after 15 mins by Malachite green assay
# [3] = target: T2, Alpha-amylase 1A (Homo sapiens) (UniProt P0DUB6); test: Competitive inhibition of human salivary alpha-amylase using GalG2CNP as substrate by Lineweaver-Burk plot analysis
# T2 sequence (whole entry): T1 sequence (P0DUB6 whole entry)
# Procedure, shortened: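 Inhibition mode assigned from Lineweaver-Burk plots. Human salivary α-amylase (2 nM) started reactions containing GalG2CNP (0.75–4 mM) and inhibitor in DMSO, in 50 mM MES pH 6.0 with 5 mM Ca(OAc)2, 51.5 mM NaCl, 152 mM NaN3 at 37°C. Rates from continuous 400 nm absorbance of released CNP.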
# [4] = target: T2, Alpha-amylase 1A (Homo sapiens); test: Potency index, ratio of BAS 04880564 IC50 to compound IC50 for human salivary alpha-amylase
# Escherichia coli = test: Inhibition of Escherichia coli MurC ligase assessed as residual activity at 100 uM after 15 mins by Malachite green assay
# Pancreatic alpha-amylase [5] = target: T3, Pancreatic alpha-amylase (Homo sapiens, UniProt P04746); test: Inhibition of human pancreatic alpha-amylase expressed in Pichia pastoris using amylase as substrate preincubated with substrate for 10 mins followed by protein addition measured every 5 mins by Dixon plot analysis
# T3 sequence (P04746 whole entry): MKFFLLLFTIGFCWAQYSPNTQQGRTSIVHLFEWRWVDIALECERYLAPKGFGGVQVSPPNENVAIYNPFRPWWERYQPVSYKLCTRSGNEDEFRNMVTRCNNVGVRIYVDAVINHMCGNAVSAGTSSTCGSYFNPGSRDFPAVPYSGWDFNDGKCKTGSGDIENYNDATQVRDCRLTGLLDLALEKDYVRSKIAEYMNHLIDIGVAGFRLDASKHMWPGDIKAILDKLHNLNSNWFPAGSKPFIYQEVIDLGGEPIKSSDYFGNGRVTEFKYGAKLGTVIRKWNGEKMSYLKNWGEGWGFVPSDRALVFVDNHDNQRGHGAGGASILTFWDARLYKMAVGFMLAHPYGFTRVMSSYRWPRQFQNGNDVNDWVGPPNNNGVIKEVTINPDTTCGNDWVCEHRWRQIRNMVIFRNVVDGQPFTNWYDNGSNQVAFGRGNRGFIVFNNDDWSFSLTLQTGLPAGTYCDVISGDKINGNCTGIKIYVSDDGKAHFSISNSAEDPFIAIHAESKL
# Pancreatic alpha-amylase [6] = target: T3, Pancreatic alpha-amylase; test: Competitive inhibition of human pancreatic alpha-amylase by double reciprocal plot analysis
# Alpha-amylase 1A [7] = target: T1, Alpha-amylase 1A; test: Non-competitive inhibition of human salivary alpha-amylase using GalG2CNP as substrate assessed as CNP liberation by Lineweaver-Burk plot analysis
# Procedure, shortened: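 Same HSA/GalG2CNP system: 2 nM enzyme, 0.75-4 mM substrate, 50 mM MES pH 6.0 with Ca(OAc)2, NaCl, NaN3, 37°C, CNP followed continuously at 400 nm, inhibitor added from DMSO. Inhibition type was assigned from Lineweaver-Burk plots.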
# Pancreatic alpha-amylase [8] = target: T3, Pancreatic alpha-amylase; test: Inhibition of human pancreatic alpha-amylase assessed as hydrolysis of G3F by Dixon plot analysis
# Pancreatic alpha-amylase [9] = target: T3, Pancreatic alpha-amylase; test: Inhibition of human pancreatic alpha-amylase
# [10] = Inhibition of malt alpha-amylase; conditions: concentration not given here
# [11] = target: Alpha amylase (Homo sapiens) (UniProt P0DUB6); test: Inhibition of alpha-amylase (unknown origin) relative to control; set-up: concentration or dose not given beside the values; conditions: concentration not given here
# [12] = target: T2, Alpha-amylase 1A (Homo sapiens); test: Inhibition of human salivary alpha-amylase using GalG2CNP as substrate at 200 uM by UV-Vis spectrophotometric analysis
# Procedure, shortened: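 Single-concentration test at 200 μM inhibitor against human salivary α-amylase (2 nM) with GalG2CNP substrate, 50 mM MES pH 6.0 containing 5 mM Ca(OAc)2, 51.5 mM NaCl, 152 mM NaN3, 37°C. Chloronitrophenol liberation monitored continuously at 400 nm by UV-Vis spectrophotometry.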
smiles,measurement,setting,value
O=C(O)c1cc(Nc2nc(-c3ccc(O)cc3O)cs2)ccc1O,IC50,Alpha-amylase 1A [1],423 µM
same,IC50,[2],347 µM
CN(C)c1ccc(Nc2nc(-c3ccc(O)cc3O)cs2)cc1,IC50,Alpha-amylase 1A [1],100 µM
same,Inhibition mode,[3],Active
same,Ratio IC50,[4],1.38
same,Activity,Escherichia coli,90%
C[C@H]1O[C@H](O[C@H]2[C@H](O)[C@@H](O)[C@@H](O[C@H]3[C@H](O)[C@@H](O)[C@@H](O[C@H]4[C@H](O)[C@@H](O)[C@@H](O[C@H]5[C@H](O)[C@@H](O)[C@@H](O)O[C@@H]5CO)O[C@@H]4CO)O[C@@H]3CO)O[C@@H]2CO)[C@H](O)[C@@H](O)[C@@H]1N[C@H]1C=C(CO)[C@@H](O[C@H]2O[C@H](CO)[C@@H](O[C@H]3O[C@H](C)[C@@H](N[C@H]4C=C(CO)[C@@H](O[C@H]5O[C@H](CO)[C@@H](O[C@H]6O[C@H](C)[C@@H](N[C@H]7C=C(CO)[C@@H](O)[C@H](O)[C@H]7O)[C@H](O)[C@H]6O)[C@H](O)[C@H]5O)[C@H](O)[C@H]4O)[C@H](O)[C@H]3O)[C@H](O)[C@H]2O)[C@H](O)[C@H]1O,Ki,Pancreatic alpha-amylase [5],0.0143 µM
C[C@@H]1O[C@@H](O[C@@H]2CO[C@@H](Oc3c(O)cc(C4=C(O[C@@H]5O[C@@H](C)[C@H](O)[C@@H](O)[C@H]5O[C@@H]5O[C@H](COC(=O)/C=C/c6ccc(O)cc6)[C@@H](O)[C@H](O)[C@H]5O[C@@H]5O[C@H](CO)[C@@H](O)[C@H](O)[C@H]5O)C(=O)c5c(O)cc(O)cc5C4)cc3O)[C@H](O)[C@H]2O)[C@H](O)[C@H](O)[C@H]1O,Ki,Pancreatic alpha-amylase [6],3.6 µM
C[C@H]1O[C@H](O[C@H]2[C@H](O)[C@@H](O)[C@@H](OC[C@H]3OC4(NC(=S)NC4=O)[C@H](O)[C@@H](O)[C@@H]3O)O[C@@H]2CO)[C@H](O)[C@@H](O)[C@@H]1N[C@H]1C=C(CO)[C@@H](O)[C@H](O)[C@H]1O (some centres undefined),Ki,Alpha-amylase 1A [7],0.19 µM
COc1cc(/C=C/C(=O)OC[C@H]2O[C@@H](O[C@H]3[C@H](OC4=C(c5cc(O)c(O[C@@H]6OC[C@@H](O[C@@H]7O[C@@H](C)[C@H](O)[C@@H](O)[C@H]7O)[C@H](O)[C@H]6O)c(O)c5)Cc5cc(O)cc(O)c5C4=O)O[C@@H](C)[C@H](O)[C@H]3O)[C@H](O[C@@H]3O[C@H](CO)[C@@H](O)[C@H](O)[C@H]3O)[C@@H](O)[C@@H]2O)ccc1O,Ki,Pancreatic alpha-amylase [6],6.1 µM
CO[C@H]1[C@H](O)[C@@H](O)[C@@H](O[C@H]2[C@H](O)[C@@H](O)[C@@H](O[C@H]3[C@H](O)[C@@H](O)/C(=N\O)N[C@@H]3CO)O[C@@H]2CO)O[C@@H]1CO,Ki,Pancreatic alpha-amylase [8],25 µM
C[C@H]1O[C@H](O[C@H]2[C@H](O)[C@@H](O)[C@@H](OC[C@H]3O[C@@H](O)[C@H](O)[C@@H](O)[C@@H]3O)O[C@@H]2CO)[C@H](O)[C@@H](O)[C@@H]1N[C@H]1C=C(CO)[C@@H](O)[C@H](O)[C@H]1O,Ki,Pancreatic alpha-amylase [9],0.012 µM
Oc1ccc(Nc2nc(-c3ccc(O)cc3O)cs2)cc1,IC50,Alpha-amylase 1A [1],138 µM
same,Inhibition mode,[3],Active
C[C@@H]1O[C@@H](O[C@@H]2CO[C@@H](Oc3c(O)cc(C4=C(O[C@@H]5O[C@@H](C)[C@H](O)[C@@H](O)[C@H]5O[C@@H]5O[C@H](COC(=O)/C=C/c6ccc(O)c(O)c6)[C@@H](O)[C@H](O)[C@H]5O[C@@H]5O[C@H](CO)[C@@H](O)[C@H](O)[C@H]5O)C(=O)c5c(O)cc(O)cc5C4)cc3O)[C@H](O)[C@H]2O)[C@H](O)[C@H](O)[C@H]1O,Ki,Pancreatic alpha-amylase [6],0.008 µM
COC1=C(O)C(=O)OC1C1COC(C)(C)O1 (centres undefined),inhibition,[10],0%
Cc1ccc(O)c(Cc2cc(C)cc(Cc3cc(C)ccc3O)c2O)c1,IC50,Alpha-amylase 1A [1],200 µM
same,Inhibition mode,[3],Active
OC[C@H]1N/C(=N/O)[C@H](O)[C@@H](O)[C@@H]1O,Ki,Pancreatic alpha-amylase [8],18000 µM
C[C@H]1O[C@H](O[C@H]2[C@H](O)[C@@H](O)[C@@H](O[C@H]3[C@H](O)[C@@H](O)[C@@H](O[C@H]4[C@H](O)[C@@H](O)[C@@H](O[C@H]5[C@H](O)[C@@H](O)[C@@H](O)O[C@@H]5CO)O[C@@H]4CO)O[C@@H]3CO)O[C@@H]2CO)[C@H](O)[C@@H](O)[C@@H]1N[C@H]1C=C(CO)[C@@H](O[C@H]2O[C@H](CO)[C@@H](O[C@H]3O[C@H](C)[C@@H](N[C@H]4C=C(CO)[C@@H](O[C@H]5O[C@H](CO)[C@@H](O[C@H]6O[C@H](C)[C@@H](N[C@H]7C=C(CO)[C@@H](O[C@H]8O[C@H](CO)[C@@H](O[C@H]9O[C@H](C)[C@@H](N[C@H]%10C=C(CO)[C@@H](O)[C@H](O)[C@H]%10O)[C@H](O)[C@H]9O)[C@H](O)[C@H]8O)[C@H](O)[C@H]7O)[C@H](O)[C@H]6O)[C@H](O)[C@H]5O)[C@H](O)[C@H]4O)[C@H](O)[C@H]3O)[C@H](O)[C@H]2O)[C@H](O)[C@H]1O,Ki,Pancreatic alpha-amylase [5],0.0416 µM
CC1OC(OC2C(CO)OC(OCC3OC(O)C(O)C(O)C3O)C(O)C2O)C(O)C(O)C1NC1C=C(CO)C(OC2OC(CO)C(OC3OC(CO)C(O)C(O)C3O)C(O)C2O)C(O)C1O (centres undefined),Ki,Pancreatic alpha-amylase [9],0.012 µM
NS(=O)(=O)c1ccc(Nc2nc(-c3ccc(O)cc3O)cs2)cc1,IC50,Alpha-amylase 1A [1],165 µM
same,Ratio IC50,[4],0.83
same,IC50,[2],531 µM
O=C1S/C(=C\c2cc(Cl)ccc2O)C(=O)N1Cc1cccc([N+](=O)[O-])c1,IC50,Alpha-amylase 1A [1],50 µM
same,Inhibition mode,[3],Active
same,Ratio IC50,[4],2.76
C[C@@H]1O[C@@H](O[C@H]2[C@H](Oc3cc(O)c4c(c3)O[C@H](c3ccc(O)cc3)CC4=O)O[C@H](CO)[C@@H](O)[C@@H]2O)[C@H](O)[C@H](O)[C@H]1O,inhibition,[11],0%
CC(=O)OCC(OC(C)=O)C1OC(O)=C(O)C1=O (centres undefined),inhibition,[10],99%
Nc1ccc(Nc2nc(-c3ccc(Cl)cc3Cl)cs2)cc1,IC50,Alpha-amylase 1A [1],270 µM
same,Ratio IC50,[4],0.51
OC[C@H]1N/C(=N/O)[C@H](O)[C@@H](O)[C@@H]1O[C@H]1O[C@H](CO)[C@@H](O[C@H]2O[C@H](CO)[C@@H](O)[C@H](O)[C@H]2O)[C@H](O)[C@H]1O,Ki,Pancreatic alpha-amylase [8],1800 µM
O=c1cc(-c2ccccc2)oc2cc(O)cc(O)c12,inhibition,[11],5%
CC1OC(OC2C(CO)OC(OC3C(CO)OC(O)C(O)C3O)C(O)C2O)C(O)C(O)C1NC1C=C(CO)C(OC2OC(CO)C(OC3OC(CO)C(O)C(O)C3O)C(O)C2O)C(O)C1O (centres undefined),Ki,Pancreatic alpha-amylase [5],1.25 µM
C[C@H]1O[C@H](O[C@H]2[C@H](O)[C@@H](O)[C@@H](O[C@H]3[C@H](O)[C@@H](O)[C@@H](O[C@H]4[C@H](O)[C@@H](O)[C@@H](O[C@H]5[C@H](O)[C@@H](O)[C@@H](O)O[C@@H]5CO)O[C@@H]4CO)O[C@@H]3CO)O[C@@H]2CO)[C@H](O)[C@@H](O)[C@@H]1N[C@H]1C=C(CO)[C@@H](O[C@H]2O[C@H](CO)[C@@H](O[C@H]3O[C@H](C)[C@@H](N[C@H]4C=C(CO)[C@@H](O)[C@H](O)[C@H]4O)[C@H](O)[C@H]3O)[C@H](O)[C@H]2O)[C@H](O)[C@H]1O,Ki,Pancreatic alpha-amylase [5],0.0147 µM
Oc1cc(O)c2c(c1)O[C@@H](c1ccc(O)c(O)c1)[C@H](O)C2,inhibition,[11],16%
CC1=NN(c2ccccc2)C(=O)/C1=C(/NNC(=O)c1ccccc1O)c1ccccc1,inhibition,[12],inactive
O=C(O)c1cccc(N2C(=O)/C(=C/c3ccccc3O)SC2=S)c1,IC50,Alpha-amylase 1A [1],62 µM
same,Ratio IC50,[4],2.22
COc1ccc(Nc2nc(-c3ccccc3O)cs2)cc1,IC50,Alpha-amylase 1A [1],40 µM
same,Ratio IC50,[4],3.45
C[C@H]1O[C@H](O[C@H]2[C@H](O)[C@@H](O)[C@@H](O)O[C@@H]2CO)[C@H](O)[C@@H](O)[C@@H]1N[C@H]1C=C(CO)[C@@H](O)[C@H](O)[C@H]1O,Ki,Pancreatic alpha-amylase [9],0.075 µM
COc1cc(Br)cc(/C=C2/SC(Nc3cccc(C(=O)O)c3)=NC2=O)c1O,IC50,Alpha-amylase 1A [1],260 µM
same,Ratio IC50,[4],0.53
